Experiment [1] relates to Leishmania amazonensis. The experiment can be described thus: Antileishmanial activity against Leishmania amazonensis IFLA/BR/1967/PH8 promastigotes after 72 hrs by MTT assay. The format is functional. (In general: Formazan colour is commonly taken as a measure of viable cells.)
Experiment [2] relates to Leishmania amazonensis. Briefly: Antileishmanial activity against Leishmania amazonensis WHOM/BR/75/Josefa promastigotes transfected with green fluorescent protein after 72 hrs by MTT assay. The format is functional.
In experiment [3] the test system is Leishmania amazonensis. The experiment can be described thus: Antileishmanial activity against Leishmania amazonensis WHOM/BR/75/Josefa amastigotes transfected with green fluorescent protein infected in murine macrophages after 72 hrs by fluorometric analysis. The format is functional. A digest of the protocol: (§1)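 Infected murine macrophages treated 0.78-100.0 µM for 72 h; fluorescence read at 540/600 nm for RFP parasites (PH8) and 485/528 nm for GFP parasites (Josefa strain); IC50 from three independent experiments in duplicate.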

Experiment [4] deals with Leishmania amazonensis. Briefly: Antileishmanial activity against Leishmania amazonensis IFLA/BR/1967/PH8 amastigotes transfected with red fluorescent protein infected in murine macrophages after 72 hrs by fluorometric analysis. Particulars: IFLA/BR/1967/PH8, 72 h. The format is functional. In a few lines:
as §1

Experiment [5] is described as follows: Selectivity index, ratio of CC50 for mouse peritoneal macrophages to IC50 for Leishmania amazonensis WHOM/BR/75/Josefa amastigotes transfected with green fluorescent protein. A digest of the protocol: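 SI = CC50 for mouse peritoneal macrophages / GFP amastigote IC50. […] IC50: macrophages infected with GFP-expressing Josefa-strain parasites, treated with 0.78–100.0 µM for 72 h; fluorescence read at 485 nm excitation/528 nm emission. Three experiments in duplicate.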

The subject of experiment [6] is Leishmania amazonensis. Briefly: Antileishmanial activity against Leishmania amazonensis IFLA/BR/1967/PH8 amastigotes infected in murine macrophages at 3.6 uM incubated for 72 hrs followed by compound washout measured after 72 hrs by microscopic method relative to control. Format: functional. Particulars: IFLA/BR/1967/PH8, 72 h. A digest of the protocol: (§2)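 Macrophages infected with WT PH8 parasites treated 72 h at 33 °C, 5% CO2; washed twice in PBS, then held in drug-free Warren's medium + 10% serum at 25 °C for 72 h; viable promastigotes counted microscopically versus untreated; three independent experiments in duplicate.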

Experiment [7] deals with Leishmania amazonensis. Briefly: Antileishmanial activity against Leishmania amazonensis IFLA/BR/1967/PH8 amastigotes infected in murine macrophages at 1.8 uM incubated for 72 hrs followed by compound washout measured after 72 hrs by microscopic method relative to control. The format is functional. Particulars: IFLA/BR/1967/PH8, 72 h. A digest of the protocol: as §2
Experiment [8] has as its system Leishmania amazonensis. The experiment can be described thus: Induction of mitochondrial membrane potential loss in Leishmania amazonensis IFLA/BR/1967/PH8 promastigotes at 10 uM after 24 hrs by JC-1 staining-based spectrofluorometric analysis relative to control. Format: functional. A digest of the protocol: (§3)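 Exponential WT promastigotes (1x10^7 cells/mL) treated 24 h at 25 °C; washed, JC-1 loaded, read at 485/528 and 540/600 nm; Δψm as 600/528 ratio, untreated = 100%; FCCP 20.0 µM for 30 min as positive control; three experiments in triplicate.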

The test system of experiment [9] is Leishmania amazonensis. The experiment can be described thus: Induction of mitochondrial membrane potential loss in Leishmania amazonensis IFLA/BR/1967/PH8 promastigotes at 5 uM after 24 hrs by JC-1 staining-based spectrofluorometric analysis relative to control. The format is functional. A digest of the protocol: as §3
The test system of experiment [10] is Leishmania amazonensis. The experiment can be described thus: Induction of mitochondrial membrane potential loss in Leishmania amazonensis IFLA/BR/1967/PH8 promastigotes at 2.5 uM after 24 hrs by JC-1 staining-based spectrofluorometric analysis relative to control. Format: functional. A digest of the protocol:
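Exponential-phase WT (PH8) promastigotes at 1x10^7 cells/mL, treated 24 h at 25 °C with 2.5–20.0 µM, then harvested, washed and loaded with JC-1. Fluorescence read at 485/528 and 540/600 nm; ΔΨm taken as the 600/528 ratio. Untreated control set to 100%. Positive control was FCCP 20.0 µM for 30 min. Three experiments in triplicate.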

Experiment [11] relates to Leishmania amazonensis. Briefly: Induction of ROS accumulation in Leishmania amazonensis IFLA/BR/1967/PH8 promastigotes at 10 uM after 72 hrs by H2DCFDA staining-based fluorometric analysis relative to control. Format: functional. In a few lines:
(§4)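 WT exponential-phase promastigotes treated at 25 °C; adjusted to 2x10^7 cells in PBS, loaded with H2DCFDA 30 min dark at room temperature; fluorescence 485/528 nm versus untreated; three independent experiments.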

The subject of experiment [12] is Leishmania amazonensis. The experiment can be described thus: Induction of ROS accumulation in Leishmania amazonensis IFLA/BR/1967/PH8 promastigotes at 5 uM after 72 hrs by H2DCFDA staining-based fluorometric analysis relative to control. Format: functional. A digest of the protocol:
as §4

Experiment [13] relates to Leishmania amazonensis. Briefly: Induction of lipid inclusions in Leishmania amazonensis IFLA/BR/1967/PH8 promastigotes at 20 uM after 24 hrs by Nile Red satining-based spectrofluorometric analysis relative to control. Format: functional. A digest of the protocol: (§5)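 WT (PH8) promastigotes at 1x10^7 cells/mL in exponential phase, cultured 24 h at 25 °C with or without 2.5–20.0 µM. Parasites incubated with Nile Red, then fluorescence measured spectrofluorometrically. Reported as arbitrary fluorescence units versus untreated parasites, mean of three experiments run in triplicate.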

Experiment [14] concerns Leishmania amazonensis. Briefly: Induction of lipid inclusions in Leishmania amazonensis IFLA/BR/1967/PH8 promastigotes at 10 uM after 24 hrs by Nile Red satining-based spectrofluorometric analysis relative to control. Format: functional. A digest of the protocol: as §5
For experiment [15], the system named is Leishmania amazonensis. The experiment can be described thus: Induction of apoptosis in Leishmania amazonensis IFLA/BR/1967/PH8 promastigotes assessed as early apoptotic population at 20 uM after 24 hrs by Annexin V-FITC/PI staining based flow cytometric analysis (reference value: 5.29%). Format: functional. In a few lines: (§6)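 Exponential-phase WT promastigotes (1x10^7 cells/mL) cultured 24 h at 25 °C; stained annexin V-FITC plus PI, flow cytometry with 10,000 events gated on parasites; quadrant percentages; three independent experiments.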

The subject of experiment [16] is Leishmania amazonensis. The experiment can be described thus: Induction of apoptosis in Leishmania amazonensis IFLA/BR/1967/PH8 promastigotes assessed as early apoptotic population at 10 uM after 24 hrs by Annexin V-FITC/PI staining based flow cytometric analysis (reference value: 5.29%). The format is functional. A digest of the protocol:
as §6

Experiment [17] concerns Leishmania amazonensis. Briefly: Induction of apoptosis in Leishmania amazonensis IFLA/BR/1967/PH8 promastigotes assessed as late apoptotic population at 10 uM after 24 hrs by Annexin V-FITC/PI staining based flow cytometric analysis (reference value: 2.62%). The format is functional. In a few lines: as §6
(In general: A flow cytometer gives signals particle by particle.)

In experiment [18] the test system is Leishmania amazonensis. The experiment can be described thus: Induction of apoptosis in Leishmania amazonensis IFLA/BR/1967/PH8 promastigotes assessed as necrotic population at 10 uM after 24 hrs by Annexin V-FITC/PI staining based flow cytometric analysis (reference value: 0.03%). Format: functional. A digest of the protocol: as §6
Experiment [19] has as its system Leishmania amazonensis. Briefly: Induction of apoptosis in Leishmania amazonensis IFLA/BR/1967/PH8 promastigotes assessed as early apoptotic population at 5 uM after 24 hrs by Annexin V-FITC/PI staining based flow cytometric analysis (reference value: 5.29%). Format: functional. A digest of the protocol:
as §6

For experiment [20], the system named is Leishmania amazonensis. Briefly: Induction of apoptosis in Leishmania amazonensis IFLA/BR/1967/PH8 promastigotes assessed as necrotic population at 5 uM after 24 hrs by Annexin V-FITC/PI staining based flow cytometric analysis (reference value: 0.03%). The format is functional. A digest of the protocol: as §6
For experiment [21], the system named is Leishmania amazonensis. The experiment can be described thus: Induction of autophagy in Leishmania amazonensis IFLA/BR/1967/PH8 promastigotes at 20 uM after 24 hrs by MDC staining-based fluorometric analysis relative to control. Format: functional. A digest of the protocol:
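Exponential WT promastigotes (1x10^7 cells/mL) treated 24 h at 25 °C; washed, adjusted to 10x10^6 cells/mL, 100 µM monodansylcadaverine 1 h dark at 25 °C; fluorescence 335/460 nm versus untreated; three independent experiments.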

Experimental findings from ChEMBL document CHEMBL4033653, “Effect of 1,2,3-triazole salts, non-classical bioisosteres of miltefosine, on Leishmania amazonensis” (Bioorg Med Chem, 2017) are described below.

For `CC(=O)[O-].CCCCCCCCCCn1cc(CO)[n+](C)n1`, the IC50 in the experiment on Leishmania amazonensis [1] turned out to be 2.6 µM; with Leishmania amazonensis [2] it was 3.3 µM; in the experiment with Leishmania amazonensis [3], 0.8 µM; in the experiment on Leishmania amazonensis [4], 1 µM. Also, the “Ratio CC50/IC50” value in experiment [5] worked out at 144.9. This compound also gave an inhibition at 3.6 µM in the experiment on Leishmania amazonensis [6] of 83.1%. The same compound returned an inhibition at 1.8 µM in the experiment on Leishmania amazonensis [7] of 69%. Further, the Activity was 32.5% with Leishmania amazonensis [8]; 20% in the experiment on Leishmania amazonensis [9]; 37.5% with Leishmania amazonensis [10]; 54% in the experiment with Leishmania amazonensis [11]; 40.7% in the experiment on Leishmania amazonensis [12]; 30.92% in the experiment on Leishmania amazonensis [15]. Further, the Activity with Leishmania amazonensis [16] was determined as 28.56%; in the experiment with Leishmania amazonensis [17] it was 11.16%; in the experiment on Leishmania amazonensis [18], 2.18%; in the experiment with Leishmania amazonensis [19] it was 39.1%; in the experiment on Leishmania amazonensis [20] it was 0.3%; in the experiment on Leishmania amazonensis [21] it was 49.8%. The figures for the “fold change (FC)” value with Leishmania amazonensis [13] and in the experiment with Leishmania amazonensis [14] were 2.5 and 1.9, respectively.

The IC50 is the midpoint of a concentration-inhibition curve. A higher IC50 goes with a need for much substance. Broadly, the inhibition is the drop in the measured response relative to a control, in per cent.
